In data set [1] the target is T1, Peroxisome proliferator-activated receptor gamma (Homo sapiens) (UniProt P37231).
T1 sequence (whole entry): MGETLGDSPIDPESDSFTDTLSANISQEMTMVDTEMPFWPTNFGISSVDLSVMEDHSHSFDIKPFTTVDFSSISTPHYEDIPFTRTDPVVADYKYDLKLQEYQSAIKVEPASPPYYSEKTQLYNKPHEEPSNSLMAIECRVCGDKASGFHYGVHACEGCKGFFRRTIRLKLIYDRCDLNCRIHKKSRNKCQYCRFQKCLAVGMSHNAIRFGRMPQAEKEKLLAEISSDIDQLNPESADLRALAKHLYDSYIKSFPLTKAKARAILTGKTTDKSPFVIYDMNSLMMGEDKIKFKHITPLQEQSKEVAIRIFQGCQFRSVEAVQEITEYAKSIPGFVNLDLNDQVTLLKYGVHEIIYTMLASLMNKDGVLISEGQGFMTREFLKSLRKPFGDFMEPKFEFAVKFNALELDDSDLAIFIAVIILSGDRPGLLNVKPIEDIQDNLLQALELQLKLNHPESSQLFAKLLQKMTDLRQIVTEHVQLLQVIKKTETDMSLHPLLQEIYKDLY
The experiment in a line: Transactivation of chimeric GAL4-fused human PPARgamma transfected in HEK293EBNA cells measured at 24 hrs after drug treatment by steady-Glo luciferase assay reagent based luminescence assay relative to pioglitazone. Type of data set: cell-based. In outline: (§1)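 HEK293EBNA cells in DMEM with 10% FBS, 37 °C, 5% CO2, transiently co-transfected with pM-human PPARγ/GAL4 expression vector and pZAC19-Luc reporter; 24 h later plated and treated with compound 1-3000 nM (n = 3 per concentration), diluted from DMSO in unsupplemented DMEM, for 24 h. Steady-Glo luciferase readout, normalized to pioglitazone 1000 nM (100%); EC50 at 50% of own maximum.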

Data set [2] deals with T2, Peroxisome proliferator-activated receptor gamma (Homo sapiens, UniProt P37231).
T2 sequence (P37231 whole entry): T1 sequence (whole entry)
The experiment in a line: Transactivation of chimeric GAL4-fused human PPARgamma transfected in HEK293EBNA cells measured at 24 hrs after drug treatment by steady-Glo luciferase assay reagent based luminescence assay. It counts as cell-based. In a few lines: as §1

Data set [3] is described as follows: AUC in BALB/c mouse at 10 mg/kg, po by LC-MS/MS analysis. Type of data set: ADME, organism-based. The conditions noted are these: in vivo. In outline: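 Male BALB/c mice, single oral dose 10 mg/kg (n = 2). Tail-vein blood at set times, plasma protein-precipitated with acetonitrile plus internal standard, LC-MS/MS (APCI, positive ion), quantified against standard curve in control plasma; AUC by noncompartmental analysis of concentration-time profile.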

The target in data set [4] is T1, Peroxisome proliferator-activated receptor gamma (Homo sapiens). The experiment in a line: Agonist activity at PPARgamma in human MKN45 cells assessed as induction of cell aggregation incubated for 5 days by Hoechst 33342 staining based IN cell analyzer method relative to (E)-3-(1-(8-((4-methyl-2-propyl-1H-benzo[d]imidazol-1-yl)methyl)dibenzo[b,e]oxepin-11(6H)-ylidene)ethyl)-1,2,4-oxadiazol-5(4H)-one. In outline:
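MKN45 cells in RPMI1640 with 10% FBS at 37 °C, 5% CO2, seeded 2500 cells/well and exposed to compound 1-1000 nM (n = 3 per concentration) for 5 days. Nuclei stained with Hoechst 33342, imaged on IN Cell Analyzer, nuclear area computed. Maximum activity expressed as % of reference compound maximum; EC50 = concentration giving 50% of own maximum.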

The nature of data set [5]: Intrinsic clearance in human liver microsomes incubated for 30 mins in presence of NADPH by LC-MS/MS analysis. For orientation: Liver microsomes are vesicles of endoplasmic reticulum, rich in cytochrome P450 enzymes.
Data set [6] is described as follows: Toxicity in Crlj:CD1(ICR) mouse assessed as serum hematocrit value at 200 mg/kg, po bid for 4 days by micro-hematocrit method (reference value: 44.1%). Type of data set: organism-based. The settings on record: in vivo, 96 h.
Data set [7] in a line: Antitumour activity against human AsPC1/AG1 cells xenografted in SCID mouse assessed as minimal dose required for reduction in tumor volume administered orally bid for 14 days starting from 7th day post tumor inoculation. Type of data set: functional. The settings on record: ASPC1, po, 336 h, read-out: MED. In a few lines:
(§2)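 Male SCID mice (8 weeks) inoculated s.c. with 3×10^7 AsPC-1/AG1 cells; from day 7, randomized by tumour volume into groups of 5 given 12.5, 25, 50 or 100 mg/kg or 0.5% MC400 vehicle orally twice daily for 14 days. Volume = 0.5 × major × minor² measured twice weekly; relative volume V/V0 versus day 0; Steel test, P < 0.05.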
(Xenograft models place foreign cells or tissue in a host animal.)

Data set [8] relates to Homo sapiens. In words: Antitumour activity against human AsPC1/AG1 cells xenografted in SCID mouse assessed as increase in angptl4 mRNA expression at 100 mg/kg, po bid for 14 days starting from 7th day post tumor inoculation and measured at 4 hrs post last dose by qRT-PCR analysis.
Data set [9] deals with Homo sapiens. The experiment in a line: Antitumour activity against human AsPC1/AG1 cells xenografted in SCID mouse assessed as reduction in tumor volume at 12.5 to 100 mg/kg, po bid for 14 days starting from 7th day post tumor inoculation. Type of data set: functional, organism-based. In outline:
as §2

Data set [10] in a line: Toxicity in Crlj:CD1(ICR) mouse assessed as serum hematocrit value at 50 mg/kg, po bid for 4 days by micro-hematocrit method (reference value: 44.1%). Type of data set: organism-based. The settings on record: in vivo, 96 h.
Data set [11] relates to Homo sapiens. The experiment in a line: Antitumour activity against human AsPC1/AG1 cells xenografted in SCID mouse assessed as saturated level of reduction in tumor volume at >25 mg/kg, po bid for 14 days starting from 7th day post tumor inoculation and measured after 10 days. It counts as functional, organism-based. In a few lines: as §2
In data set [12] the test system is Homo sapiens. In words: Antitumour activity against human AsPC1/AG1 cells xenografted in SCID mouse assessed as increase in cell differentiation marker krt20 mRNA expression level at 100 mg/kg, po bid for 14 days starting from 7th day post tumor inoculation and measured at 4 hrs post last dose by qRT-PCR analysis. It counts as functional, organism-based. In a few lines: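 Male SCID mice bearing s.c. AsPC-1/AG1 tumours (3×10^7 cells in PBS), dosed orally twice daily for 14 days from day 7 after inoculation; vehicle 0.5% MC400. Tumours collected 4 h after last dose; angptl4 and krt20 mRNA measured by qPCR, fold induction relative to baseline.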

The nature of data set [13]: Toxicity in C57BL/6 mouse assessed as hematocrit level at 40 mg/kg (reference value: 45%). The settings on record: in vivo. Type of data set: organism-based.

By EC50 is commonly meant the concentration needed to bring the measured effect to its halfway point. Low values mean a more potent agent, high ones a less potent agent. What is called AUC is concentration integrated over time. The low end stands for low exposure, the high end for high exposure. Usually CLint scaled stands for the rate of metabolic loss divided by the concentration.

Activity calls are given as the source filed them. No cut-off for these calls is given here.

Turning to `C/C(=C1/c2ccc(Cc3c(C4CC4)nc4cc(Cl)ccn34)cc2COc2cc(F)ccc21)c1noc(=O)[nH]1`, the figures for the Emax in [1] and in [4] were 12.6% and 101%, respectively. The EC50 in data set [2] worked out at 3.6 nM. In [3], this molecule had an AUC of 10200 ng·h/mL.
The matching figures for `C/C(=C1/c2ccc(Cc3c(C4CC4)nc4cc(F)ccn34)cc2COc2cc(F)ccc21)c1noc(=O)[nH]1`: 13.5%, 112%, 13 nM and 5510 ng·h/mL.
Turning to `C/C(=C1/c2ccc(Cc3c(C4CC4)nc4c5c(ccn34)OCC5)cc2COc2cc(F)ccc21)c1noc(=O)[nH]1`, the Emax in data set [1] stood at 9.7%; in data set [4], 110%. In [2], this molecule returned an EC50 of 23 nM. Further, the AUC in data set [3] worked out at 8760 ng·h/mL. In [5], the CLint scaled at 0.5 h was 33.3 mL/min/kg.
`C/C(=C1/c2ccc(Cn3c(C4CC4)nc4c(Cl)nccc43)cc2COc2cc(F)ccc21)c1noc(=O)[nH]1`: the Emax in data set [1] amounted to 13.7%; in data set [4] it was 105%. In data set [2], this molecule displayed an EC50 of 24 to 59 nM. In addition, in data set [5], the CLint scaled at 0.5 h was 167 mL/min/kg.
In the case of `CCCc1nc2ccccc2n1Cc1ccc2c(c1)COc1c(F)cccc1/C2=C(\C)c1noc(=O)[nH]1`, the Emax is 8.7% in [1] and 101% in data set [4]. In [2], this molecule displayed an EC50 of 4.4 nM. Also, the CLint scaled at 0.5 h in data set [5] is 377 mL/min/kg.
With `C/C(=C1/c2ccc(Cn3c(C4CC4)nc4cscc43)cc2COc2cc(F)ccc21)c1noc(=O)[nH]1`, the Emax stood at 13.7% in data set [1] and 105% in data set [4]. The EC50 in [2] was found to be 21 nM. The molecule further came in with an AUC in data set [3] of 196 ng·h/mL. In [5], the CLint scaled at 0.5 h is 41.7 mL/min/kg.
Turning to `CCCc1nc2ccccc2n1Cc1ccc2c(c1)COc1ccc(F)cc1/C2=C(\C)c1noc(=O)[nH]1`, the results for the Emax in [1] and in data set [4] were 6.9% and 102%, respectively. Further, the CLint scaled at 0.5 h in data set [5] was > 415 mL/min/kg.
Turning to `C/C(=C1/c2ccc(Cc3c(C4CC4)nc4c(Cl)cccn34)cc2COc2cc(F)ccc21)c1noc(=O)[nH]1`, the Activity in data set [6] is 42%; in data set [10] it was 42.9%. For the same molecule, the minimal effective dose in data set [7] lay within 12.5 to 25 mg/kg. For the same molecule, the Emax in data set [1] came out at 10.6%; in data set [4], 103%. For the same molecule, the outcome in [8] and in [12] was Active. This molecule yielded an AUC in [3] of 6890 ng·h/mL. Further, the inhibition entry in [9] and in data set [11] was “Active” each time.
`COCc1nc2cc(Cl)ccn2c1Cc1ccc2c(c1)COc1cc(F)ccc1/C2=C(\C)c1noc(=O)[nH]1`: the figures for the Emax in [1] and in data set [4] were 9% and 106%, respectively. Further, the AUC in data set [3] amounted to 2450 ng·h/mL.
With `CCCc1nc2ccccc2n1Cc1ccc2c(c1)COc1cc(F)ccc1/C2=C(\C)c1noc(=O)[nH]1`, the Emax in [1] came out at 11.7%; in [4], 104%. The AUC in data set [3] amounted to 1480 ng·h/mL.
As for `CCCc1nc2c(C)cccc2n1Cc1ccc2c(c1)COc1ccccc1/C2=C(\C)c1noc(=O)[nH]1`, the CLint scaled at 0.5 h in data set [5] was > 415 mL/min/kg.
As to `CCc1ccc(CCOc2ccc(CC3SC(=O)NC3=O)cc2)nc1` (centres undefined) [PIOGLITAZONE], the Activity in data set [13] is recorded as 41%.
Turning to `COCc1nc2c(Cl)cccn2c1Cc1ccc2c(c1)COc1cc(F)ccc1/C2=C(\C)c1noc(=O)[nH]1`, the Emax in data set [1] was 7.4%; in data set [4] it was 96%. This molecule had an EC50 in data set [2] of 7.3 nM. This molecule also showed an AUC in [3] of 1090 ng·h/mL. Moreover, the CLint scaled at 0.5 h in [5] was 21.7 mL/min/kg.
Regarding `C/C(=C1/c2ccc(Cc3c(C4CC4)nc4ccccn34)cc2COc2cc(F)ccc21)c1noc(=O)[nH]1`, the values for the Emax in [1] and in data set [4] were 9.8% and 106%, respectively. In addition, the EC50 in data set [2] worked out at 19 nM. This molecule had an area under the curve (AUC) in data set [3] of 3750 ng·h/mL.
In the case of `C/C(=C1/c2ccc(Cn3c(C4CC4)nc4c(Cl)ccnc43)cc2COc2cc(F)ccc21)c1noc(=O)[nH]1`, the figures for the Emax in data set [1] and in data set [4] were 10.3% and 101%, respectively. In [2], the EC50 fell in the range of 32 to 38 nM. Also, in data set [5], the CLint scaled at 0.5 h is 38.3 mL/min/kg.
`C/C(=C1/c2ccc(Cc3c(C4CC4)nc4ccc(Cl)cn34)cc2COc2cc(F)ccc21)c1noc(=O)[nH]1`: the Emax in data set [1] is 15.1%; in data set [4] it was 102%. For the same molecule, in data set [2], the EC50 came out at 11 nM. Besides, the AUC in data set [3] was 1710 ng·h/mL. In addition, in data set [5], the CLint scaled at 0.5 h is 66.7 mL/min/kg.
In the case of `CCCc1nc2c(C)cccc2n1Cc1ccc2c(c1)OCc1ncccc1/C2=C(\C)c1noc(=O)[nH]1`, the EC50 in data set [2] worked out at 2190 nM. In addition, the CLint scaled at 0.5 h in data set [5] is 34.3 mL/min/kg.
The matching figures for `CCCc1nc2c(C)cccc2n1Cc1ccc2c(n1)COc1ccccc1/C2=C(\C)c1noc(=O)[nH]1`: 86 nM and > 415 mL/min/kg.

For the origin of these results see ChEMBL document CHEMBL4304839, “Development of a novel class of peroxisome proliferator-activated receptor (PPAR) gamma ligands as an anticancer agent with a unique binding mode based on a non-thiazolidinedione scaffold” (Bioorg Med Chem, 2019).
